Screening results as filed in PubChem BioAssay.
APJ antagonist: antagonists of human apelin receptor APJ, primary screen, CHO-K1 cells, beta-arrestin complementation, luminescence; P35414; inhibition, % at 20 µM; hit rate 0.32% among 330,000; AID 2521, 2010;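 active = inhibition above about 40% at 20 µM, limit read from the data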;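 also: cells challenged with 10 nM apelin-13 agonist together with compound; plate controls were apelin-13 plus DMSO wells for no effect and DMSO wells lacking apelin-13 for full effect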
EBI2 block: EBI2 receptor antagonists, beta-arrestin recruitment, primary screen, cell-based, luminescence, 7a,25-OHC stimulation, uHTS; 7a,25-OHC stimulated; inhibition, % at 5 µM; hit rate 0.81% among 360,000; AID 651636, 2012; in the data active = inhibition above about 38%;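 also: enzyme fragment complementation signal reports receptor beta-arrestin coupling in cells; 0% = agonist plus DMSO wells and 100% = wells without agonist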
CCR6 antagonist: CCR6 receptor antagonists, primary screen, cell-based, CHO-K1, luminescence, beta-arrestin, uHTS | CHO-K1 CCR6 PathHunter beta-arrestin, CCL20-stimulated | inhibition, % at 20 µM | C-C chemokine receptor type 6 (Homo sapiens), P51684 | hit rate 0.49% among 340,000;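 active = compounds whose inhibition of the agonist-driven luminescence signal at 20 µM reaches about 50%, limit read from the data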;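 also: cells stimulated with CCL20 at 14 nM final; plate controls were DMSO with CCL20 for no effect and DMSO without agonist for full effect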
Target sequence (P51684 whole entry, looked up): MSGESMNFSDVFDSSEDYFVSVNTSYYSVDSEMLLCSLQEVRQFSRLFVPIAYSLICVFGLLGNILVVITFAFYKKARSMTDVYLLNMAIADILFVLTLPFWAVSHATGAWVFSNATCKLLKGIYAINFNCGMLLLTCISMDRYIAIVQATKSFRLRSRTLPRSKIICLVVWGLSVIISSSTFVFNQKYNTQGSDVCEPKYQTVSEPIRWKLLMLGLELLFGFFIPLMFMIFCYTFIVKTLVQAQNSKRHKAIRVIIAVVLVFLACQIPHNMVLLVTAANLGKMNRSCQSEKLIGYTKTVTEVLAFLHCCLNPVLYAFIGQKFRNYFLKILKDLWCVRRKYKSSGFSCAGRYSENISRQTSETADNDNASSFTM
APJ ag: agonists of human apelin receptor APJ, primary screen, CHO-K1 cells, PathHunter beta-arrestin, luminescence. 0% DMSO wells, 100% apelin. hit rate 0.11% among 330,000. activation, % at 20 µM;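 active = activation more than six SD over the plate average, tested at 20 µM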;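 also: 0% = DMSO alone and 100% = apelin-13 at 10 nM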
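Assay system: CHO-K1 cells stably expressing ProLink-tagged human APJ and arrestin–beta-gal acceptor. Compound dosing: 20 µM single point, 1% DMSO. Times: 16-18 h seeding, 90 min dark compound exposure, 60 min detection. Detection: beta-gal luminescence. Evaluation: APJ–arrestin association signal. Controls: negative DMSO alone, positive Apelin-13 at 10 nM.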
CXCR6 block: CXCR6 receptor inhibitors, primary screen, cell-based, beta-arrestin, luminescence, CHO-K1 PathHunter, 1536-well | C-X-C chemokine receptor type 6 (Homo sapiens), O00574 | inhibition, % at 20 µM | AID 602244, 2012 | hit rate 0.36% among 360,000; in the data active = inhibition above about 34%, passing the limit was not always enough;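 also: antagonist mode with CXCL16 agonist at 10 nM final; 0% = 10 nM CXCL16 with DMSO and 100% = unstimulated wells without agonist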
Active calls of the source: *; · = not tested or not shown; ! = not active in a repeat. Only some compounds are listed: those with a hit (about 1.5% of all), similar ones and a draw of the others.

SMILES	APJ antagonist	EBI2 block	CCR6 antagonist	APJ ag	CXCR6 block
Cc1ccc(C2=CC(=O)C[C@H](c3ccc(Cl)cc3)C2)cc1	-8	74*	24	-5	-3
CCCc1cc(=O)[nH]c(SCC(=O)Nc2cc(S(=O)(=O)N(CC)c3ccccc3)ccc2Cl)n1	-8	5	4	-3	-7
CC1(C)Cc2c(ccc3ccccc23)/C(=C/C(=O)N2CCCCC2)N1	16	24	64*	-9	28
CCOC(=O)CN(C(=O)CSc1nnc(COc2ccc(OC)cc2)n1C)c1ccccc1	5	52*	22	-3	-17
COc1ccc(C(O)c2ncc(-c3cccc(C(F)(F)F)c3)[nH]2)cc1F (configuration not stated)	·	6	·	·	-4
Cc1ccc(NC2=C(Cl)C(=O)c3ccccc3C2=O)cc1	·	30	46	·	7
Oc1[nH]c2ccccc2c1N=Nc1ccccc1	18	3	18	-5	12
O=C(O)Cn1c(-c2ccccc2)cc2ccccc21	2	11	-8	-3	8
CSc1ccc(C2=C/C(=C3/SC(=S)NC3=O)c3ccccc3O2)cc1	·	-2	76*	·	45*
Fc1cccc(NC(=S)NNc2c3ccccc3nc3ccccc23)c1	·	-3	56*	·	38
O=C1Nc2ccccc2C1=Nc1ccc(-c2nnc3n2CCCCC3)cc1	-14	14	62*!	-4	4
CCOC(=O)C1=C(O)/C(=C/c2cn(CC(=O)NCC3CCCO3)c3ccccc23)SC1=Nc1ccc(C)cc1 (configuration not stated)	17	49*	16	-11	12
Cc1ccc(C(=O)NCC(=O)OC(C)C(=O)Nc2ccc(N3CCOCC3)cc2)s1 (configuration not stated)	-5	-4	9	-6	-2
CCOc1cc(C(=O)CSc2nnc(CNc3ccc(Cl)cc3)o2)ccc1NC(=O)CC	4	56*	5	2	-8
CCOc1ccc(CCNC(=O)C2CCCN(S(=O)(=O)N3CCCCC3)C2)cc1OCC (configuration not stated)	·	-9	·	·	10
COc1ccccc1-c1cc(C(F)(F)F)nc(S(=O)(=O)CCCC(=O)NCc2ccc(F)cc2)n1	8	9	23	0	40*
O=C1ON=C(c2ccccc2)/C1=C/c1ccc(O)cc1	8	-34	39	-2	46*
COc1ccc([C@H]2CC(=O)C=C(c3cccc(Cl)c3)C2)cc1	5	42	17	-4	-2
CC(C)C(=O)N(c1cc2sc(=O)oc2c2ccccc12)S(=O)(=O)c1cccs1	-22	49*	25	8	4
COc1ccc(-n2c(-c3ccco3)nc3c(cnn3-c3ccccc3C)c2=O)cc1	-8	-17	9	-2	-2
COc1cc(/C=C/c2ccc3cccc(O)c3n2)ccc1O	15	8	67*	-1	43*
CC(=O)N1CCOc2ccc(S(=O)(=O)N3CCC(C(=O)Nc4ccc(C)cc4)CC3)cc21	14	-3	-3	-3	-2
COC1=CC(=O)C=C(OC)C1=O	·	-10	86*	·	81*
O=C(C1=C[C@H](c2csc3ccccc23)C[C@H](OCc2ccc(CO)cc2)O1)N1CCN(Cc2ccc3c(c2)OCO3)CC1	-4	51*	11	-1	7
COc1ccc(OC)c2sc(N(CCCN(C)C)C(=O)CCS(=O)(=O)c3ccccc3)nc12	39	54*	70*	0	62*
SMILES	APJ antagonist	EBI2 block	CCR6 antagonist	APJ ag	CXCR6 block
Cn1nc(C(=O)NNC(=O)CCc2ccccc2Cl)c2ccccc2c1=O	14	-17	-6	-4	5
COC(=O)c1ccc(C23CC4(C2)[C@H](CN(Cc2cccnc2)[C@@H]4c2ccccc2)C3c2ccccc2)cc1 (some centres not stated)	-15	11	4	-1	19
O=C(Nc1cccc2cccnc12)c1ccc2sc([C@@H]3O[C@H](CO)[C@H](O)[C@H](O)[C@H]3O)nc2c1	·	-7	·	·	8
Cn1c(N=Nc2ccc(N3CCOCC3)cc2)[n+](C)c2ccccc21	·	12	63*	·	54*
O=C(Nc1ccccc1C(F)(F)F)NC1CCCCCCC1	9	1	12	-3	-10
CCOC(=O)c1c(NC(=O)CN(C)C2CCN(C)CC2)sc(C(=O)Nc2ccccc2)c1C	8	3	12	-4	-7
CSc1ccc(/C=C/c2ccc3cccc(O)c3n2)cc1	11	11	12	-2	4
COc1ccc2[nH]c3c4c(ccc3c2c1)C(=O)C=CC4=O	21	35	61*	3	30
O=C(O)CCCN1C(=O)/C(=C\c2ccc(-c3nc4ccccc4s3)o2)SC1=S	11	31	24	-6	43*
Cc1ccc(S(=O)(=O)NC(=NC2CCCCC2)c2ccc(Cl)cc2)cc1	14	7	14	-1	-3
CC(C)c1ccc(N(CC(=O)NCc2ccc(F)cc2)C(=O)c2csnn2)cc1	9	23	-2	-4	20
O=C(/C=C/c1ccc2c(c1)OCCO2)N1CCN(c2ccc(F)cc2)CC1	13	44*	12	-2	-1
CS(=O)(=O)c1sc(C#N)c2c1C(=O)CC(c1ccccc1)C2 (configuration not stated)	84*	66*	92*	-5	91*
COC(=O)c1ccccc1S(=O)(=O)NNC(=O)c1nn(C)c(=O)c2ccccc12	-2	1	-2	-1	5
COc1cc(C(=O)Nc2cccc(C)c2C)ccc1OCC(=O)N1CCOCC1	-2	5	4	-4	4
C/C(CCC(C)C)=N\Nc1cc(C)c2ccccc2n1	43*	-1	56*	0	35
N=c1n(Cc2ccc(Cl)cc2)c2ccccc2n1CC(O)COc1ccccc1 (configuration not stated)	-6	-4	-3	15*	-21
N#C/C(=C\c1ccc(O)cc1)c1nc2ccccc2o1	45*	2	40	-5	23
CC(=O)SC(C[N+](=O)[O-])c1cn(C(C)=O)c2ccccc12 (configuration not stated)	-1	-7	76*	-7	55*
Cc1cc2c(cc1C)NC(c1c(C)n(C)n(-c3ccccc3)c1=O)C1=C(CC(C)(C)CC1=O)N2 (configuration not stated)	8	16	77*	-1	12
C/C(=N\Nc1cc(-c2ccccc2)nc(-c2ccc(Br)cc2)n1)c1cccc(N)c1	7	29	-11	1	1
Cc1cccc(NC(=O)Oc2ccc(Cl)c3cccnc23)c1	·	11	·	·	46*
